Screening results (PubChem BioAssay)
FGF22 binding: binders of recombinant human FGF22 by thermal shift | SYPRO orange fluorescence; percent of sucrose octasulfate shift, DMSO zero | activity (Tm shift, normalised), % at 9.99 µM | 340,000 tested, 1.5% active;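 active = mean Tm shift, scaled 0 neutral to 100 positive control, at about 1.3% or above, every replicate too, limit read from the data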
Target sequence (Q9HCT0 whole entry, looked up): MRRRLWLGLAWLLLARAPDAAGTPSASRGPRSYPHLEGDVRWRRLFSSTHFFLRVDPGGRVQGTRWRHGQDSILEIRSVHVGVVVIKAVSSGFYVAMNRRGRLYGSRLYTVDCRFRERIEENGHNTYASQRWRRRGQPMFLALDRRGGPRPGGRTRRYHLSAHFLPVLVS
697 NFkB inh: lowers PMA/ionomycin-induced NF-kB signal in 697 B cells; 697 B-cell NF-kB luciferase reporter, 16 h; inhibition, % at 4 µM; 330,000 tested, 0.33% active; AID 435022; in the data active = inhibition above about 35%
NR2E3 ag-1: activates human photoreceptor nuclear receptor NR2E3; GST-NR2E3/biotin-RetCOR TR-FRET, 1536-well; inhibition of corepressor binding, % at 4.78 µM; 320,000 tested, 0.12% active; Q9Y5X4;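 active = percent inhibition above the cutoff of mean plus 3 SD of all tested compounds, set per screening campaign, cut at about 20% in these data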;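 also: 0% = DMSO wells and 100% = biotin wells as full block of FRET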
Target sequence (Q9Y5X4 whole entry, looked up): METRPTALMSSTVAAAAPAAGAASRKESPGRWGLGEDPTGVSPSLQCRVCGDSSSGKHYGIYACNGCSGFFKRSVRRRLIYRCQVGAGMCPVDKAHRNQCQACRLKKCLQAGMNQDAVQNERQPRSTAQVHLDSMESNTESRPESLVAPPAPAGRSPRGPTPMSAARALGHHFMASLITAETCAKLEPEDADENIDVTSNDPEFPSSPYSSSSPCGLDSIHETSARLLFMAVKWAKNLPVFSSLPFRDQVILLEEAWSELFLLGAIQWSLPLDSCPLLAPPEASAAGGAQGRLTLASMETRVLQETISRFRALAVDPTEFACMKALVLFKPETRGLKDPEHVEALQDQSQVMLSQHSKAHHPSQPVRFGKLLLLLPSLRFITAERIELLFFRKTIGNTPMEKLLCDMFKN
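Material – GST-tagged NR2E3 plus biotinylated RetCOR corepressor · Quantity – NR2E3 fusion 1.35 nM · Times – 5 h incubation at 4 °C · Medium – pH 7.5 Tris-based buffer · Technique – TR-FRET, Eu(K)-anti-GST donor, streptavidin-D2 acceptor, ex 340, em 617/671 nm · Benchmarks – high control biotin, low control 0.6% DMSO · Format – 1536-well plates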
miR-122 sensor: blocks miR-122 activity in Huh7 sensor cells. 340,000 tested, 0.3% active. Huh7 miR-122 Renilla luciferase sensor, 48 h; neutral wells = 0, positive control = 100. activation (reporter increase), % at 12.5 µM;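 active = mean replicate activation score at least 90 and every replicate individually at or above 90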;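 also: higher luciferase means less miR-122 activity so hits act as miR-122 inhibitors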
Jurkat NFkB inh: inhibitors of the PMA/ionomycin-induced NF-kB reporter in Jurkat cells | PMA/ionomycin-induced NF-kB luciferase reporter, luminescence | inhibition, % at 4 µM | 330,000 tested, 0.53% active; in the data active = inhibition above about 50%
NR2E3 ag-2: activates human NR2E3 receptor. 360,000 tested, 0.35% active. inhibition of corepressor binding, % at 3.98 µM. Q9Y5X4. CHO-S Gal4-NCOR/VP16-NR2E3 two-hybrid, luciferase;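 active = inhibition above the mean of all tested compounds plus 3 SD, cut at about 70% in these data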;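 also: 0% = DMSO with NR2E3 transfected cells and 100% = cells lacking NR2E3 construct; higher means lower luciferase signal from less NR2E3 corepressor binding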
Numbers without * were called inactive; / = no result shown; ! = a repeat was not active; [ ] = remark or other dose. A selection: hits, their analogues and other compounds. The true share with any hit is near 2.2%.

SMILES	FGF22 binding	697 NFkB inh	NR2E3 ag-1	miR-122 sensor	Jurkat NFkB inh	NR2E3 ag-2
CCCNC(=O)N1C[C@H](O)COC[C@@H]2O[C@@H](CC(=O)N3CCOCC3)CC[C@H]21	0	/	/	4[16.7 µM]	/	/
O=C(NCC1CCCO1)C(c1cccs1)N(Cc1cccs1)C(=O)Cn1nnc(-c2cccs2)n1 (configuration not stated)	/	-1	2	116*	-8	-18
CC1CCN(C(=O)COC(=O)c2cc3ccccc3oc2=O)CC1	44*	8	/	6	-1	17
OC(CNC1CCCc2ccccc21)COc1c(Cl)cccc1Cl (configuration not stated)	44*	23	-2	/	10	-21
C[C@H](CO)N1C[C@H](C)[C@H](CN(C)C(=O)C2CCOCC2)Oc2ncc(C3=CCCC3)cc2C1=O	0	/	/	-2[16.7 µM]	/	/
CCc1cccc(CC)c1NC(=O)COC(=O)C1(c2ccc(Cl)cc2)CCCC1	/	10	-1	113*	14	-8
C[C@@H]1CCCCO[C@@H](CN(C)C(=O)Cc2ccccc2)[C@H](C)CN([C@@H](C)CO)C(=O)c2cc(NC(=O)CCCN(C)C)ccc2O1	0	/	/	7[16.7 µM]	/	/
Cc1ccnc(N2CCC(C(=O)NNC(=O)COc3cccc4ccccc34)CC2)n1	43*	9	3	/	7	-5
CC(C)c1ccccc1NC(=S)NC(C)c1ccccc1 (configuration not stated)	44*	-1	2	/	14	-4
Cc1ccc2nc3c(c(C(=O)OC4CCOC4=O)c2c1)CCCC3 (configuration not stated)	43*	4	0	-5	1	-11
CC(=O)c1c(C)[nH]c(C(=O)COC(=O)CCCOc2ccccc2)c1C	0	6	-2	0	-1	-28
COc1ccc(CN(C)C[C@H]2OCCCC[C@H](C)Oc3ccc(NS(=O)(=O)c4ccc(C)cc4)cc3C(=O)N([C@H](C)CO)C[C@@H]2C)cc1	/	/	/	4[16.7 µM]	/	/
CN1C(=O)c2cc(NC(=O)NCc3ccccc3)ccc2OC[C@H]2O[C@H](CC(=O)NCC3CCCCC3)CC[C@H]21	0	/	/	44[16.7 µM]	/	/
CC(=O)NC1C(=O)N=C(SCC(=O)Nc2ccc(C(F)(F)F)cc2Cl)NC1=O (configuration not stated)	44*	7	-3	/	14	-11
O=C1CCC(C(=O)OCC(=O)c2ccccc2)N1 (configuration not stated)	0	7	3	8	6	-22
CSc1ncccc1C(=O)Nc1cccc(S(=O)(=O)N2CCCCC2)c1	0	5	-3	/	-14	3
CN1C(=O)c2cc(NC(=O)Cc3ccccc3)ccc2OC[C@H]2O[C@H](CC(=O)O)CC[C@H]21	0	/	/	-42[16.7 µM]	/	/
Cc1ccc(C2=C/C(=C/c3cccnc3)C(=O)O2)c(C)c1	44*	6	2	/	-9	-11
CO[C@@H]1CN(C)C(=O)c2cc(NC(=O)C3CCCC3)ccc2OC[C@H](C)N(C(C)=O)C[C@H]1C	/	/	/	-13[16.7 µM]	/	/
CCOc1cccc(C(=O)Nc2cccc(NC(=O)c3ccco3)c2)c1	1.5*	6	1	3	4	-24
C[C@H](CO)N1C[C@H](C)[C@@H](CN(C)C(=O)Nc2ccc3c(c2)OCO3)Oc2ccc(N(C)C)cc2C1=O	-1	/	/	13[16.7 µM]	/	/
CCCC#Cc1cnc2c(c1)C(=O)N([C@H](C)CO)C[C@H](C)[C@@H](CN(C)Cc1ccc(F)cc1)O2	0	/	/	7[16.7 µM]	/	/
CC(=O)N1CCN(C(=O)CN2C(=O)NC(C)(c3ccc4ccccc4c3)C2=O)CC1 (configuration not stated)	0	10	3	-5	-2	-21
CCOC(=O)C1CCCCN1C(=O)c1cc2ccc(OC)cc2c2cc(OC)c(OC)cc12 (configuration not stated)	0	/	/	109*	/	7
Cc1ccc2[nH]c(C(=O)NN=C3CCCCC3)c(-c3ccccc3)c2c1	43*	17	4	/	-4	9
SMILES	FGF22 binding	697 NFkB inh	NR2E3 ag-1	miR-122 sensor	Jurkat NFkB inh	NR2E3 ag-2
O=C(C[C@H]1CC[C@@H]2[C@H](COC[C@@H](O)CN2C(=O)Nc2ccc(Cl)cc2)O1)NCCc1ccncc1	0	/	/	6[16.7 µM]	/	/
COc1ccc(NC(=O)c2ccc(NC(=O)CN3CCN(c4ccccc4O)CC3)cc2)cc1	43*	/	/	-5	/	-47
COc1cccc(OCC(=O)N(C)Cc2nc(-c3cccc(C)c3)no2)c1	0	-3	3	/	-9	-9
C[C@H](CO)N1C[C@H](C)[C@H](CN(C)C(=O)Cc2ccncc2)Oc2cc(C#CC3CC3)ccc2S1(=O)=O	0	/	/	43[16.7 µM]	/	/
CCCCCCCCSc1nnc2[nH]c(=O)cc(N)n12	43*	4	1	/	-4	-9
COc1cc(NC(=O)Cc2c(C(=O)O)n(C)c3ccccc23)cc(OC)c1OC	43*	5	1	1	-3	-5
N#Cc1ccc(NC(=S)N2CCC3CC2c2cc(-c4ccc5c(c4)OCO5)ccc23)cc1 (configuration not stated)	0	/	/	110*	/	-33
CCOc1cc(C(=O)Nc2cccc(C(C)=O)c2)ccc1OCC(=O)N1CCCCC1	44*	20	3	/	11	6
c1ccc2c(c1)ccc1nnnn12	0	-7	1	168*	-3	-5
CCCN(C)C[C@@H]1Oc2cc(-c3ccccc3)ccc2S(=O)(=O)N([C@H](C)CO)C[C@@H]1C	0	/	/	5[16.7 µM]	/	/
Cc1ccc(NS(=O)(=O)c2ccc3c(c2)n(C)c(=O)n3C)cc1	/	-5	-4	63	-9	-3
Cc1noc(C)c1NC(=O)N(C)C[C@H]1Oc2ccc(NS(=O)(=O)c3ccccc3)cc2CC(=O)N([C@H](C)CO)C[C@@H]1C	0	/	/	2[16.7 µM]	/	/
COc1ccc(NC(=O)Nc2ccc3c(c2)C(=O)N([C@@H](C)CO)C[C@@H](C)[C@@H](CN(C)CC2CCCCC2)OCCCC[C@H](C)O3)cc1	1.3*	/	/	1[16.7 µM]	/	/
CNC(=S)Nc1ccc(N2CCCC2)c(S(=O)(=O)Nc2ccc(OC)cc2)c1	0	17	/	109*	14	10
CCCN1C[C@H](C)[C@H](OC)CN(C)C(=O)c2cc(NC(=O)Nc3cccc(OC)c3)ccc2OC[C@H]1C	/	/	/	9[16.7 µM]	/	/
O=C(CCc1nnc(CCCc2ccccc2)o1)NCCCC1CCCC1	43*	-65	4	/	-44	-76
COc1ccc(-c2cc(C)no2)cc1S(=O)(=O)N(C)c1ccc(C)c(C)c1	0	-32	0	15	2	6
